Results reported in ChEMBL document CHEMBL1124649, “Platelet activating factor antagonists: synthesis and structure-activity studies of novel PAF analogues modified in the phosphorylcholine moiety” (J Med Chem, 1989).

What was measured:
Format in all cases: functional
[1] = test system: Rattus norvegicus; experiment: Compound was evaluated for the percent inhibition of the platelet activating factor (PAF) hypotension, after 60 min of intravenous injection of 0.1 mg/kg in rat; settings: 1 h
[2] = test system: Mus musculus; experiment: Time course of protecting effect on PAF-induced death in mice, at the dose of 1 mg/kg after 8 hr
Procedure, shortened: (§1)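 Conscious male ICR-Jcl mice, 5-7 weeks old. Drug dissolved in saline (0.1 mL/10 g) given into the tail vein 8 or 24 h before PAF (50 μg/kg, iv); saline-only controls. Death defined as cessation of respiration. Survival rate recorded 60 min after PAF. 16 mice per compound, 142 controls; χ2 test versus control.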

[3] = test system: Mus musculus; experiment: Time course of protecting effect on PAF-induced death in mice, at the dose of 1 mg/kg after 24 hr; procedure, shortened: as §1
[4] = test system: Rattus norvegicus; experiment: Compound was evaluated for the percent inhibition of the platelet activating factor (PAF) hypotension, after 5 min of intravenous injection of 0.1 mg/kg in rat
[5] = test system: Rattus norvegicus; experiment: Compound was evaluated for the percent inhibition of the platelet activating factor (PAF) hypotension, after 120 min of intravenous injection of 0.1 mg/kg in rat; settings: 2 h
[6] = test system: Rattus norvegicus; experiment: Compound was evaluated for the percent inhibition of the platelet activating factor (PAF) hypotension, after 120 min of intravenous injection of 1 mg/kg in rat; settings: 2 h
[7] = test system: Rattus norvegicus; experiment: Compound was evaluated for the percent inhibition of the platelet activating factor (PAF) hypotension, after 60 min of intravenous injection of 1 mg/kg in rat; settings: 1 h
[8] = test system: Rattus norvegicus; experiment: Compound was evaluated for the percent inhibition of the platelet activating factor (PAF) hypotension, after 5 min of intravenous injection of 1 mg/kg in rat

SMILES	inhibition in vivo at 0.1 mg/kg [1] [%]	survival at 1 mg/kg [2] [%]	survival at 1 mg/kg [3] [%]	inhibition in vivo at 0.1 mg/kg [4] [%]	inhibition in vivo at 0.1 mg/kg [5] [%]	inhibition in vivo at 1 mg/kg [6] [%]	inhibition in vivo at 1 mg/kg [7] [%]	inhibition in vivo at 1 mg/kg [8] [%]
CCCCCCCCCCCCCCCCCCNC(=O)OCC(COC(=O)N(Cc1csc[n+]1CC)C(C)=O)OC (stereo not given)	40	75	25	100	14			
CCCCCCCCCCCCCCCCCCNC(=O)OCC(COC(=O)N(Cc1cccc[n+]1CCC)C(C)=O)OC (stereo not given)	0			45				
CCCCCCCCCCCCCCCCCCNC(=O)OC[C@@H](COC(=O)N(Cc1cccc[n+]1CC)C(C)=O)OC	54			100	17			
CCCCCCCCCCCCCCCCCCNC(=O)OCC(COC(=O)N(Cc1cccc[n+]1CC)C(C)=O)OC (stereo not given) [CV-6209]	55	100	69	100	34			
CCCCCCCCCCCCCCCCCCNC(=O)OC[C@H](COC(=O)N(Cc1cccc[n+]1CC)C(C)=O)OC	36			100	20			
CCCCCCCCCCCCCCCCCCNC(=O)OCC(COC(=O)N(Cc1csc[n+]1C)C(C)=O)OC (stereo not given)						4	29	92
CCCCCCCCCCCCCCCCCCNC(=O)OCC(COC(=O)N(Cc1cccc[n+]1C)C(C)=O)OC (stereo not given)						33	39	82
CCCCCCCCCCCCCCCCCCNC(=O)OCC(COC(=O)N(Cc1scc[n+]1C)C(C)=O)OC (stereo not given)	6			43	0	30	100	100
CCCCCCCCCCCCCCCCCCNC(=O)OCC(COC(=O)N(Cc1cccc[n+]1CCCC)C(C)=O)OC (stereo not given)							0	100
CCCCCCCCCCCCCCCCCCNC(=O)OCC(COC(=O)N(Cc1scc[n+]1CC)C(C)=O)OC (stereo not given)	3			100	0			
